Measured values from ChEMBL document CHEMBL2016522, “Discovery and Hit-to-Lead Optimization of Non-ATP Competitive MK2 (MAPKAPK2) Inhibitors” (ACS Med Chem Lett, 2011).
pEC50, pIC50: −log10 of the molar value.

Legend:
[1] = target: T1, MAP kinase-activated protein kinase 2 (Homo sapiens, UniProt P49137); test: Inhibition of MK2-mediated HSP27 phosphorylation in IL-1beta stimulated human SW1353 cells incubated for 30 mins prior to IL-1beta-stimulation measured after 27 mins by ELISA; type: cell-based
T1 sequence (P49137 whole entry): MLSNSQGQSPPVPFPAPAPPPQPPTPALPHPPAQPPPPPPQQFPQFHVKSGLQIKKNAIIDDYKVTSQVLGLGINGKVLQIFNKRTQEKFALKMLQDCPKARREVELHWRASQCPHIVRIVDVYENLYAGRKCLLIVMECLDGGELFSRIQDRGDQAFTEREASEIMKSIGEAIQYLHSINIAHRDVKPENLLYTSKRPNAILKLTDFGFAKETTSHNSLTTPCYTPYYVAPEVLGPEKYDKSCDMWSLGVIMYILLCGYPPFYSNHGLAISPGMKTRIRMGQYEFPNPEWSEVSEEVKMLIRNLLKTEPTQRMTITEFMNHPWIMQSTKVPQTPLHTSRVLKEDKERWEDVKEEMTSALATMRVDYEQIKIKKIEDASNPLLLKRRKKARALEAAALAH

[2] = target: T1, MAP kinase-activated protein kinase 2; test: Inhibition of MK2 using Acam peptide as substrate incubated for 30 mins prior to substrate addition measured after 10 mins using 100 uM ATP by DELFIA assay
[3] = Cytotoxicity against human SW1353 cells after 30 mins by ATP-dependent luciferase luminescence assay; type: cell-based
[4] = target: T2, Cytochrome P450 2C9 (Homo sapiens, UniProt P11712); test: Inhibition of CYP2C9 in human liver microsomes using tolbutamide as substrate incubated for 30 mins prior to substrate addition; type: ADME, Microsome
T2 sequence (P11712 whole entry): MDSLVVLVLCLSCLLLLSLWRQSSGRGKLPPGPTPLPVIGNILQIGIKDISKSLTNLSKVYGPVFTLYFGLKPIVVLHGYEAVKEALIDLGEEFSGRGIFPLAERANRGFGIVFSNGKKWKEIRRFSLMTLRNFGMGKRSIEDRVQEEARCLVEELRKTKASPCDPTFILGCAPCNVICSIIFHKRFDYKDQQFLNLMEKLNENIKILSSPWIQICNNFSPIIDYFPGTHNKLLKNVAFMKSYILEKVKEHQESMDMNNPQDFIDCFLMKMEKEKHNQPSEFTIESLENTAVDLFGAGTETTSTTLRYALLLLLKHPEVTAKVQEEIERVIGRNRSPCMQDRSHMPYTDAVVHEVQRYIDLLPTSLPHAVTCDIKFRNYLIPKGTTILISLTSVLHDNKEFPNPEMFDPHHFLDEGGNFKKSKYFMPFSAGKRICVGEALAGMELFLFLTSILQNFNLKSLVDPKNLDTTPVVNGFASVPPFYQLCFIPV
Outline: (§1)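 Tested against a panel of cytochrome P450 enzymes at compound concentrations up to 30 μM.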

[5] = test system: SW1353; test: Inhibition of IL1beta-stimulated MMP13 secretion in human SW1353 cells incubated for 30 mins prior to IL1beta-stimulation measured after 24 hrs by ELISA; type: functional, cell-based
Outline: (§2)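 Cells are treated with a range of compound concentrations, then stimulated with IL1-β, and secreted MMP-13 is measured. Two cell systems are used: the SW1353 line and human primary chondrocytes derived from osteoarthritis tissue. Each data point is the average, with standard error, of duplicate samples.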

[6] = target: T3, Cytochrome P450 3A4 (Homo sapiens, UniProt P08684); test: Inhibition of CYP3A4 in human liver microsomes using testosterone as substrate incubated for 30 mins prior to substrate addition; type: ADME, Microsome; outline: as §1
T3 sequence (P08684 whole entry): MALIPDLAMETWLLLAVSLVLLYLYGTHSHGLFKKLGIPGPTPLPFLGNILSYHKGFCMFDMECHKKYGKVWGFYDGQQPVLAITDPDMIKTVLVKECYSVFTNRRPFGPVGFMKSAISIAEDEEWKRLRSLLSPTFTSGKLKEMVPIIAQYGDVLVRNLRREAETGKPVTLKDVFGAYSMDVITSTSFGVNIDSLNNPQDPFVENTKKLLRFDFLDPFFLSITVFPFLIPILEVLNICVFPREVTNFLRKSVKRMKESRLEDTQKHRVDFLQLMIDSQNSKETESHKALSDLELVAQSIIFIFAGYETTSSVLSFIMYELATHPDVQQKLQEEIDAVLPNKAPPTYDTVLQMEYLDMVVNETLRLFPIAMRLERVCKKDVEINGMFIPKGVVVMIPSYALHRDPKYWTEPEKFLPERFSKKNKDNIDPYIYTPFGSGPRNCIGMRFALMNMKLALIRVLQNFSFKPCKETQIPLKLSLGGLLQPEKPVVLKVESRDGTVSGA

[7] = target: T4, Cytochrome P450 2D6 (Homo sapiens, UniProt P10635); test: Inhibition of CYP2D6 in human liver microsomes co-incubated with dextromethorphan; type: ADME, Microsome; outline: as §1
T4 sequence (P10635 whole entry): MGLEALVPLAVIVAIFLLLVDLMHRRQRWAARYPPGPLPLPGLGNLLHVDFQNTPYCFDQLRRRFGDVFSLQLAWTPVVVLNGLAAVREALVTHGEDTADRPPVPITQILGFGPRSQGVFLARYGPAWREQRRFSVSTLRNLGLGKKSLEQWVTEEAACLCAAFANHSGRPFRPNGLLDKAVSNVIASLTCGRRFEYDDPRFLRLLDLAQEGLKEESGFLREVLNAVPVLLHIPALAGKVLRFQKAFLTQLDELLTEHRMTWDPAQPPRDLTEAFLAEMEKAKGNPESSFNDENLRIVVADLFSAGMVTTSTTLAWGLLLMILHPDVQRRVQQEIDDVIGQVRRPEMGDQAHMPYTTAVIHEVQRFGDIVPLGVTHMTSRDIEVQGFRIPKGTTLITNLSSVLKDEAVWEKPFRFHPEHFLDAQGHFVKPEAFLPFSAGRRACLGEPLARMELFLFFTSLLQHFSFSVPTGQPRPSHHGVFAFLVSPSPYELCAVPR

[8] = target: T4, Cytochrome P450 2D6; test: Inhibition of CYP2D6 in human liver microsomes using dextromethorphan as substrate incubated for 30 mins prior to substrate addition; type: ADME, Microsome; outline: as §1
[9] = target: T3, Cytochrome P450 3A4; test: Inhibition of CYP3A4 in human liver microsomes co-incubated with testosterone; type: ADME, Microsome; outline: as §1
[10] = test system: THP-1; test: Antiinflammatory activity in human THP1 cells assessed as inhibition of LPS-induced IL6 production incubated for 30 mins prior to LPS-challenge measured after 18 hrs by immunoabsorbent-based electrochemical luminescence assay; type: functional, cell-based
Outline: (§3)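 Human THP1 acute monocytic leukemia cells are treated with a range of compound concentrations and stimulated with LPS. Secreted TNFα or IL6 is then measured. Each data point is the average, with standard error, of duplicate samples.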

[11] = target: T2, Cytochrome P450 2C9; test: Inhibition of CYP2C9 in human liver microsomes co-incubated with tolbutamide; type: ADME, Microsome; outline: as §1
[12] = (§4) Inhibition of IL1beta-stimulated MMP13 secretion in human primary chondrocytes incubated for 30 mins prior to IL1beta-stimulation measured after 24 hrs by ELISA; type: functional, cell-based; outline: as §2
[13] = test system: THP-1; test: Antiinflammatory activity in human THP1 cells assessed as inhibition of LPS-induced TNFalpha production incubated for 30 mins prior to LPS-challenge measured after 3 hrs by ELISA; type: functional, cell-based; outline: as §3
[14] = AUC (0 to 6 hrs) in rat at 10 mg/kg, po; type: ADME, organism-based; parameters: time < 6 hr, dose 10 mg/kg, route oral; details: plasma
Outline: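 Single oral dose of 10 mg/kg in rats. Plasma exposure is reported as AUC in nM h.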

[15] = target: Interleukin-1 receptor-associated kinase 4 (Homo sapiens, UniProt Q9NWZ3); test: Inhibition of human IRAK4
[16] = target: Tyrosine-protein kinase Lck (Homo sapiens, UniProt P06239); test: Inhibition of human LCK
Chain of Tyrosine-protein kinase Lck (P06239 whole entry): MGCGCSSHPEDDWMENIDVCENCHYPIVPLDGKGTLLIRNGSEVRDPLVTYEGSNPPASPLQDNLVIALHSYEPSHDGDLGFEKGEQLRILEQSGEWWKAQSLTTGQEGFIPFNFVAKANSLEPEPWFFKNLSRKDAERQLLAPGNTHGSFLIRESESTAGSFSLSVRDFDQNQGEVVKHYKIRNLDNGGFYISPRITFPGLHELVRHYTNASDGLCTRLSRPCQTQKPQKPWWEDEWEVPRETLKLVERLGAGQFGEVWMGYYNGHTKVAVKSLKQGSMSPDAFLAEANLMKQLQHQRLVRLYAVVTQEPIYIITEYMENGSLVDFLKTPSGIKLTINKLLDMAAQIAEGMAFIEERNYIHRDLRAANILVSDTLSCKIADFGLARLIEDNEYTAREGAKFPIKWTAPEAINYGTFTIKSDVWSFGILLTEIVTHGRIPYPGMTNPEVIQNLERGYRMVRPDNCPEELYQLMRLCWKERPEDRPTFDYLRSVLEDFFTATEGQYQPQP

[17] = Solubility of the compound; type: physicochemical
[18] = target: Casein kinase I isoform delta (Homo sapiens, UniProt P48730); test: Inhibition of human CSNK1D
Chain of Casein kinase I isoform delta (P48730 whole entry, canonical isoform): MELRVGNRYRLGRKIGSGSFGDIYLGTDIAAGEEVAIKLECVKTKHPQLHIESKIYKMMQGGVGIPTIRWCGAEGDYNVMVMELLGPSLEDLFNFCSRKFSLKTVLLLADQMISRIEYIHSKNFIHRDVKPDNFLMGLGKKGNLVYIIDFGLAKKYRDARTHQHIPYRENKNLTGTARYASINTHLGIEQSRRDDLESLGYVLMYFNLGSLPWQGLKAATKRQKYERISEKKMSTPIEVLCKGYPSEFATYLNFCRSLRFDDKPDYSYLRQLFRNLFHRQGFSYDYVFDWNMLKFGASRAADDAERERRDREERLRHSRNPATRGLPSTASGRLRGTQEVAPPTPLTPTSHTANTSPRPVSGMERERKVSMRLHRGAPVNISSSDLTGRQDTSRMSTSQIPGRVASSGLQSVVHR

[19] = target: Calcium/calmodulin-dependent protein kinase type IV (Homo sapiens, UniProt Q16566); test: Inhibition of human CAMK4
[20] = target: Testis-specific serine/threonine-protein kinase 2 (Homo sapiens, UniProt Q96PF2); test: Inhibition of human TSSK2
[21] = target: T1, MAP kinase-activated protein kinase 2; test: Inhibition of MK2 using Acam peptide as substrate incubated for 30 mins prior to substrate addition measured after 10 mins using 2 uM ATP by DELFIA assay
[22] = target: Serine/threonine-protein kinase 3 (Homo sapiens, UniProt Q13188); test: Inhibition of human MST2
Chain of Serine/threonine-protein kinase 3 (Q13188 whole entry): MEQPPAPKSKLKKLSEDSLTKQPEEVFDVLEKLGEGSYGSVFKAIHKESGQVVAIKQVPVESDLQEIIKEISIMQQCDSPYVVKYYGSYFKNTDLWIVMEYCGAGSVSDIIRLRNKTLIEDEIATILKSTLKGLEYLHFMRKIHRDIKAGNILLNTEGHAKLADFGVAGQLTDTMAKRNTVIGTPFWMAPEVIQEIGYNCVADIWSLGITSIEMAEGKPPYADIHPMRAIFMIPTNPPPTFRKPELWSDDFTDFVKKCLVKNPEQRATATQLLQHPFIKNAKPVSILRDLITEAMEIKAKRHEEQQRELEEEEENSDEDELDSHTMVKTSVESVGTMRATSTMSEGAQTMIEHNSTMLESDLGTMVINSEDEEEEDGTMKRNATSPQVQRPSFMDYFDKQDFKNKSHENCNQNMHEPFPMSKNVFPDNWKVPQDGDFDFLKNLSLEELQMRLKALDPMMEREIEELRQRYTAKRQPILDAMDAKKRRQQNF

[23] = target: Serine/threonine-protein kinase Chk1 (Homo sapiens, UniProt O14757); test: Inhibition of human CHK1
[24] = target: Inhibitor of nuclear factor kappa-B kinase subunit beta (Homo sapiens, UniProt O14920); test: Inhibition of human IKKB
[25] = target: Rho-associated protein kinase 2 (Homo sapiens, UniProt O75116); test: Inhibition of human ROCK2
[26] = target: Insulin-like growth factor 1 receptor (Homo sapiens, UniProt P08069); test: Inhibition of human IGF1R
[27] = target: RAC-alpha serine/threonine-protein kinase (Homo sapiens, UniProt P31749); test: Inhibition of human AKT1
[28] = target: Hepatocyte growth factor receptor (Homo sapiens, UniProt P08581); test: Inhibition of human MET
Chain of Hepatocyte growth factor receptor (P08581 whole entry, canonical isoform): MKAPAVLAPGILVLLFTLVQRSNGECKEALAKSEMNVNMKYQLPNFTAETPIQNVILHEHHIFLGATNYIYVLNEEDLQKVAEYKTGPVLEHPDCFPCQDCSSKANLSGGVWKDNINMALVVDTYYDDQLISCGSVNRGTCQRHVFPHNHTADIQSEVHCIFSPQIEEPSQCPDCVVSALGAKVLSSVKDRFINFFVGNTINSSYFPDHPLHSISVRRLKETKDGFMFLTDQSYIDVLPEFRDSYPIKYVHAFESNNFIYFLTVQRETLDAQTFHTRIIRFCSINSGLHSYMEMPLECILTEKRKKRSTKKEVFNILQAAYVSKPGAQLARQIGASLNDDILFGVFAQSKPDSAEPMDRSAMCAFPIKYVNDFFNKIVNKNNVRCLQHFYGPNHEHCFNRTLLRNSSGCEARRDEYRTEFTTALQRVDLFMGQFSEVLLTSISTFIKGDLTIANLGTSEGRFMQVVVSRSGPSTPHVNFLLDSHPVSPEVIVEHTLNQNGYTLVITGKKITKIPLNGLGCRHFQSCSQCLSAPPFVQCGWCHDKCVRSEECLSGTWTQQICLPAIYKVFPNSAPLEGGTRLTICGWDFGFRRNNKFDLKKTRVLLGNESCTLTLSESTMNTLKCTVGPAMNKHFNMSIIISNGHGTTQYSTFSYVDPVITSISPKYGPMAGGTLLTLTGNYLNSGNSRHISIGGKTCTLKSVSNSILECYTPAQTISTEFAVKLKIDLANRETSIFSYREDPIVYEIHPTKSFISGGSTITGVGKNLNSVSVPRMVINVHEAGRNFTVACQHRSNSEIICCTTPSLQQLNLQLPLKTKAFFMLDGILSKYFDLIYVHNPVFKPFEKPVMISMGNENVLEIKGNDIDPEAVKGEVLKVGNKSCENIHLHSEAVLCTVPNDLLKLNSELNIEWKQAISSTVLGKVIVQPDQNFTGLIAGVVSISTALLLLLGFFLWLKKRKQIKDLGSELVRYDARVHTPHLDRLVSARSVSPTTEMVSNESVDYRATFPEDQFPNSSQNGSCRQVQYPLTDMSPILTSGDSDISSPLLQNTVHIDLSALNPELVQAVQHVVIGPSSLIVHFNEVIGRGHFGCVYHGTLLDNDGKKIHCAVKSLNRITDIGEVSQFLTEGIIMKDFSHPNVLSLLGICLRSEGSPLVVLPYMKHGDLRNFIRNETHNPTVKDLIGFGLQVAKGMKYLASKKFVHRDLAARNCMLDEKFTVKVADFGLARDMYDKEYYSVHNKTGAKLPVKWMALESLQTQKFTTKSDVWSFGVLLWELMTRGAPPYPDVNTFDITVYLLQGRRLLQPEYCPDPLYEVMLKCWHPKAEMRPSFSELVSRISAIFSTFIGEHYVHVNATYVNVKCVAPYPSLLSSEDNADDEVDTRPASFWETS

[29] = target: Casein kinase I isoform gamma-3 (Homo sapiens) (UniProt Q9Y6M4); test: Inhibition of human CK1gamma3 at 10 uM
[30] = species: Homo sapiens; test: as §4; type: functional, cell-based; outline: as §2

Row | SMILES | pEC50 [1] | pIC50 [2] | CC50 at 0.5 h [3] | also measured
1 | COc1ccc(-c2ccc(C(=O)Nc3ccc(N4CCNCC4)cc3)o2)cc1 | 5.10 | 4.66 | – | –
2 | O=C(Nc1ccc(N2CCNCC2)cc1)c1ccc(-c2ccccc2Cl)o1 | < 5.10 | 5.10 | 15 µM | –
3 | O=C(Nc1ccc(N2CCC(O)CC2)cc1)c1ccc(-c2ccc(Cl)cc2)o1 | – | < 4.70 | – | –
4 | CCCN(C(=O)c1ccc(-c2ccc(Cl)cc2)o1)c1ccc(N2CCNCC2)cc1 | – | – | > 20 µM | –
5 | O=C(Nc1ccc(N2CCNCC2)cc1)c1cc(-c2ccc(Cl)cc2)on1 | 5.72 | 5.12 | 1 µM | –
6 | O=C(c1ccc(-c2ccc(Cl)cc2)o1)N(Cc1ccccn1)c1ccc(N2CCNCC2)cc1 [listing 1 of 2 here] | – | – | > 20 µM | pIC50 [4]: < 4.52; pIC50 [5]: 5.24; pIC50 [6]: < 4.70; pIC50 [7]: < 4.70; pIC50 [8]: < 4.70; pIC50 [9]: < 4.70; pIC50 [10]: 5.28; pIC50 [11]: < 4.70; pIC50 [12]: 5.66; pIC50 [13]: 5.36
7 | Cl.O=C(c1ccc(-c2ccc(Cl)cc2)o1)N(Cc1ccccn1)c1ccc(N2CCNCC2)cc1 | – | – | – | AUC(0-t) at 6 h [14]: 2.3 µM·h
8 | CN1CCN(c2ccc(NC(=O)c3ccc(-c4ccc(Cl)cc4)o3)cc2)CC1 | 4.70 | 5.22 | – | –
9 | O=C(Nc1ccc(N2CCNCC2)cc1)c1csc(-c2ccc(Cl)cc2)n1 | 6.05 | 5.02 | 0.9 µM | –
10 | O=C(Nc1ccc(N2CCNCC2)c(F)c1)c1ccc(-c2ccc(Cl)cc2)o1 | < 5.47 | 5.17 | 16 µM | –
11 | CCN(C(=O)c1ccc(-c2ccc(Cl)cc2)o1)c1ccc(N2CCNCC2)cc1 | – | – | > 8 µM | –
12 | O=C(Nc1ccc(N2CCNCC2)cc1)c1ccc(-c2cccc(Cl)c2)o1 | < 5.30 | < 4.70 | 13 µM | –
13 | CC(C)N(C(=O)c1ccc(-c2ccc(Cl)cc2)o1)c1ccc(N2CCNCC2)cc1 | 5.57 | 5.92 | > 20 µM | –
14 | O=C(Nc1ccc(N2CCNCC2)cc1)c1cccc(-c2ccc(Cl)cc2)n1 | 5.41 | 4.96 | > 10 µM | –
15 | O=C(Nc1ccc(N2CCNCC2)cc1)c1ccc(-c2ccc(Cl)s2)o1 | < 5.10 | 5.16 | > 20 µM | –
16 | O=C(c1ccc(-c2ccc(Cl)cc2)o1)N(Cc1ccncc1)c1ccc(N2CCNCC2)cc1 | – | – | > 8 µM | –
17 | O=C(Nc1ccc(N2CCNCC2=O)cc1)c1ccc(-c2ccc(Cl)cc2)o1 | – | 4.82 | – | –
18 | O=C(Nc1ccc(C2=CCNCC2)cc1)c1ccc(-c2ccc(Cl)cc2)o1 | 5.89 | 5.68 | 6.5 µM | –
19 | Cc1cc(Cl)ccc1-c1ccc(C(=O)Nc2ccc(N3CCNCC3)cc2)o1 | 5.85 | 5.23 | 8.8 µM | –
20 | Cn1ccnc1CN(C(=O)c1ccc(-c2ccc(Cl)cc2)o1)c1ccc(N2CCNCC2)cc1 | – | – | > 20 µM | –
21 | O=C(Nc1ccc(N2CCNCC2)cc1)c1ccc(-c2ccc(Cl)cc2Cl)o1 | 5.80 | 5.12 | 8.1 µM | –
22 | CN(C(=O)c1ccc(-c2ccc(Cl)cc2)o1)c1ccc(N2CCNCC2)cc1 | – | – | > 20 µM | –
23 | O=C(Nc1ccc(N2CCNCC2)cc1C(F)(F)F)c1ccc(-c2ccc(Cl)cc2)o1 | < 5.10 | < 4.70 | 18 µM | –
24 | O=C(Nc1ccc(N2CCNCC2)cc1)c1ccc(-c2ccc(Cl)cc2)s1 | 5.30 | 5.05 | 8 µM | –
25 | O=C(Nc1ccc(N2CCNCC2)cc1)c1ccc(-c2ccc(C(F)(F)F)cc2)o1 | < 5.11 | 4.70 | > 15 µM | –
26 | O=C(Nc1ccc(N2CCNCC2)cc1)c1ccc(-c2ccc(Cl)cc2)o1 | 5.70 | 5.26 | > 10 µM | pIC50 [15]: 5.12; pIC50 [16]: < 4.52; solubility [17]: > 20 µM; pIC50 [18]: < 4.52; pIC50 [19]: < 4.52; pIC50 [20]: < 4.52; pIC50 [21]: 5.30; pIC50 [22]: < 4.52; pIC50 [23]: < 4.52; pIC50 [24]: < 4.52; pIC50 [25]: < 4.52; pIC50 [26]: < 4.52; pIC50 [27]: < 4.52; pIC50 [28]: < 4.52
27 | CCCCN(C(=O)c1ccc(-c2ccc(Cl)cc2)o1)c1ccc(N2CCNCC2)cc1 | – | – | 19 µM | –
28 | O=C(c1ccc(-c2ccc(Cl)cc2)o1)N(Cc1ccccn1)c1ccc(N2CCNCC2)cc1 [listing 2 of 2 here] | – | – | – | inhibition [5]: Dose-dependent effect; inhibition [29]: > 50%; inhibition [10]: Dose-dependent effect; inhibition [30]: Dose-dependent effect; inhibition [13]: Dose-dependent effect
